Key:
[1] = system: Plasmodium falciparum; experiment: Antimalarial activity against chloroquine-sensitive Plasmodium falciparum NF54 in type O+ human erythrocytes after 48 hrs as reduced [3H]hypoxanthine uptake; assay type: functional, organism-based
Summary of the method: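 NF54 parasites grown in 2.4% O+ human erythrocyte suspension in RPMI 1640 with 25 mM HEPES, 27 mM NaHCO3, 10% heat-inactivated O+ human serum, under 3% O2/4% CO2/93% N2. Compounds serially diluted in 0.2% DMSO medium, incubated with culture 48 h, then 0.6 μCi [3H]hypoxanthine added for 20 h. Harvested on glass filters, scintillation counted. IC50 from dose-response curves.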

[2] = biological target: Plasmepsin II (Plasmodium falciparum, UniProt P46925); experiment: Inhibition of Plasmodium falciparum plasmepsin-2
Summary of the method: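 Plm II (400 nM) hydrolysis of chromogenic substrate H-Ala-Leu-Glu-Arg-Thr-Phe-Phe(p-NO2)-Ser-Phe-Pro-Thr-OH (163 μM) in 10 mM sodium formate pH 4.0, 2% DMSO, 25 °C, with increasing inhibitor. Rates fitted to tight-binding competitive inhibition equations for Ki.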

[3] = biological target: Protease (Human immunodeficiency virus 1) (UniProt Q9YQ12); experiment: Inhibition of recombinant HIV1 protease at 50 nM
Summary of the method: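 Recombinant HIV-1 PR (2 μg/mL stock) was mixed with inhibitor (500 nM solution in DMSO) in MES–NaOH pH 5.5 buffer containing DTT, EDTA and 1 M NaCl. The reaction was started with substrate H-Lys-Ala-Arg-Val-Tyr-Phe(p-NO₂)-Glu-Ala-Nle-NH₂ (1.0 mM solution) and run 15 min at 37 °C, then stopped with 1M HCl. The cleaved N-terminal fragment was quantified by reversed-phase C18 HPLC.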

[4] = Cytotoxicity against rat L6 cells after 72 hrs by Alamar blue resazurin assay; assay type: cell-based; conditions: read-out: TD50

Chain of Plasmepsin II (P46925 whole entry): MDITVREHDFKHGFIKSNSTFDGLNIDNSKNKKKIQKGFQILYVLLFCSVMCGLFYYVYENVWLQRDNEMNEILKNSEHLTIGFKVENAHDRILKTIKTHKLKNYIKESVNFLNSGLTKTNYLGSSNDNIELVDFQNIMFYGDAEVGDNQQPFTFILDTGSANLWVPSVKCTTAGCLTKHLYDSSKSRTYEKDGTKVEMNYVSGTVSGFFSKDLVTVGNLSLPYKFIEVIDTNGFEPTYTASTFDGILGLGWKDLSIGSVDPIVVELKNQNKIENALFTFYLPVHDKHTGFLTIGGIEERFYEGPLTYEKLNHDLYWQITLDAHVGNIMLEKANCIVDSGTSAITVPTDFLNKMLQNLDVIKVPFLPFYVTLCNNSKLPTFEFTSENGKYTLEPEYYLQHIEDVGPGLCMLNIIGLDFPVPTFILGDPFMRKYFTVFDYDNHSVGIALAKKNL
Chain of Protease (Human immunodeficiency virus 1) (Q9YQ12 as listed by the source): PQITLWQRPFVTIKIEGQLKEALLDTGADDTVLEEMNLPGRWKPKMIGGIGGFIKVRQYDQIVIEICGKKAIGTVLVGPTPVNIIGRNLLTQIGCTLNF

Row | SMILES | EC50 [1] [nM] | Ki [2] [nM] | inhibition [3] [%] | CC50 at 72 h [4] [nM]
1 | CC1(C)SCN(C(=O)[C@@H](O)[C@H](Cc2ccccc2)NC(=O)COc2cccc(N)c2)[C@@H]1C(=O)N[C@H]1c2ccccc2C[C@H]1O | > 8000 | 29 | 29 | –
2 | Cc1cc(N(C)C)cc(C)c1OCC(=O)N[C@@H](Cc1ccccc1)[C@H](O)C(=O)N1CSC(C)(C)[C@H]1C(=O)N[C@H]1c2ccccc2C[C@H]1O | 1200 | 21 | 86 | 45000
3 | Cc1cc(NCc2ccccn2)cc(C)c1OCC(=O)N[C@@H](Cc1ccccc1)[C@H](O)C(=O)N1CSC(C)(C)[C@H]1C(=O)N[C@H]1c2ccccc2C[C@H]1O | 300 | 10 | 91 | > 120000
4 | CC1(C)SCN(C(=O)[C@@H](O)[C@H](Cc2ccccc2)NC(=O)COc2c(F)cccc2F)[C@@H]1C(=O)N[C@H]1c2ccccc2C[C@H]1O | 3300 | 14 | 58 | 55000
5 | CC1(C)SCN(C(=O)[C@@H](O)[C@H](Cc2ccccc2)NC(=O)COc2ccccc2CO)[C@@H]1C(=O)N[C@H]1c2ccccc2C[C@H]1O | – | 132 | 61 | –
6 | CC(C)c1cccc(C(C)C)c1OCC(=O)N[C@@H](Cc1ccccc1)[C@H](O)C(=O)N1CSC(C)(C)[C@H]1C(=O)N[C@H]1c2ccccc2C[C@H]1O | 2900 | 23 | 0 | 6300
7 | CC1(C)SCN(C(=O)[C@@H](O)[C@H](Cc2ccccc2)NC(=O)COc2ccc(O)cc2)[C@@H]1C(=O)N[C@H]1c2ccccc2C[C@H]1O | > 8000 | 10 | 31 | –
8 | CC1(C)SCN(C(=O)[C@@H](O)[C@H](Cc2ccccc2)NC(=O)COc2c(Cl)cccc2Cl)[C@@H]1C(=O)N[C@H]1c2ccccc2C[C@H]1O | 5200 | 39 | 95 | –
9 | Cc1ccc(OCC(=O)N[C@@H](Cc2ccccc2)[C@H](O)C(=O)N2CSC(C)(C)[C@H]2C(=O)N[C@H]2c3ccccc3C[C@H]2O)cc1 | > 8000 | 55 | 27 | –
10 | CC1(C)SCN(C(=O)[C@@H](O)[C@H](Cc2ccccc2)NC(=O)COc2ccc(N)cc2)[C@@H]1C(=O)N[C@H]1c2ccccc2C[C@H]1O | > 8000 | 28 | 27 | –
11 | COc1cccc(OC)c1OCC(=O)N[C@@H](Cc1ccccc1)[C@H](O)C(=O)N1CSC(C)(C)[C@H]1C(=O)N[C@H]1c2ccccc2C[C@H]1O | – | 782 | 54 | –
12 | Cc1cc(NCc2cccnc2)cc(C)c1OCC(=O)N[C@@H](Cc1ccccc1)[C@H](O)C(=O)N1CSC(C)(C)[C@H]1C(=O)N[C@H]1c2ccccc2C[C@H]1O | 500 | 21 | 91 | > 120000
13 | CC1(C)SCN(C(=O)[C@@H](O)[C@H](Cc2ccccc2)NC(=O)COc2ccccc2O)[C@@H]1C(=O)N[C@H]1c2ccccc2C[C@H]1O | – | 112 | 34 | –
14 | CCCCCNc1cc(C)c(OCC(=O)N[C@@H](Cc2ccccc2)[C@H](O)C(=O)N2CSC(C)(C)[C@H]2C(=O)N[C@H]2c3ccccc3C[C@H]2O)c(C)c1 | 430 | 26 | 78 | 12000
15 | Cc1cc(O)cc(C)c1OCC(=O)N[C@@H](Cc1ccccc1)[C@H](O)C(=O)N1CSC(C)(C)[C@H]1C(=O)N[C@H]1c2ccccc2C[C@H]1O | 3300 | 5 | 98 | –
16 | COc1ccc(OCC(=O)N[C@@H](Cc2ccccc2)[C@H](O)C(=O)N2CSC(C)(C)[C@H]2C(=O)N[C@H]2c3ccccc3C[C@H]2O)cc1 | – | 479 | 38 | –
17 | CC1(C)SCN(C(=O)[C@@H](O)[C@H](Cc2ccccc2)NC(=O)COc2cccc(O)c2)[C@@H]1C(=O)N[C@H]1c2ccccc2C[C@H]1O | > 8000 | 10 | 13 | –

Row | SMILES | EC50 [1] [nM] | Ki [2] [nM] | inhibition [3] [%] | CC50 at 72 h [4] [nM]
18 | Cc1cccc(C)c1OCC(=O)N[C@@H](Cc1ccccc1)[C@H](O)C(=O)N1CSC(C)(C)[C@H]1C(=O)N[C@H]1c2ccccc2C[C@H]1O | – | – | 98 | –
19 | CC1(C)SCN(C(=O)[C@@H](O)[C@H](Cc2ccccc2)NC(=O)COc2ccccc2N)[C@@H]1C(=O)N[C@H]1c2ccccc2C[C@H]1O | – | 126 | 62 | –
20 | CCCCNc1cc(C)c(OCC(=O)N[C@@H](Cc2ccccc2)[C@H](O)C(=O)N2CSC(C)(C)[C@H]2C(=O)N[C@H]2c3ccccc3C[C@H]2O)c(C)c1 | 540 | 30 | 85 | 22000
21 | Cc1cc(NCc2ccncc2)cc(C)c1OCC(=O)N[C@@H](Cc1ccccc1)[C@H](O)C(=O)N1CSC(C)(C)[C@H]1C(=O)N[C@H]1c2ccccc2C[C@H]1O | 490 | 6 | 91 | > 120000
22 | CC1(C)SCN(C(=O)[C@@H](O)[C@H](Cc2ccccc2)NC(=O)COc2ccccc2[N+](=O)[O-])[C@@H]1C(=O)N[C@H]1c2ccccc2C[C@H]1O | – | 55 | 9 | –
23 | Cc1ccccc1OCC(=O)N[C@@H](Cc1ccccc1)[C@H](O)C(=O)N1CSC(C)(C)[C@H]1C(=O)N[C@H]1c2ccccc2C[C@H]1O | – | 145 | 72 | –
24 | CC1(C)SCN(C(=O)[C@@H](O)[C@H](Cc2ccccc2)NC(=O)COc2ccc([N+](=O)[O-])cc2)[C@@H]1C(=O)N[C@H]1c2ccccc2C[C@H]1O | 4200 | 25 | 53 | 63000
25 | CCNc1cc(C)c(OCC(=O)N[C@@H](Cc2ccccc2)[C@H](O)C(=O)N2CSC(C)(C)[C@H]2C(=O)N[C@H]2c3ccccc3C[C@H]2O)c(C)c1 | 720 | 7 | 84 | 64000
26 | Cc1cc(F)cc(C)c1OCC(=O)N[C@@H](Cc1ccccc1)[C@H](O)C(=O)N1CSC(C)(C)[C@H]1C(=O)N[C@H]1c2ccccc2C[C@H]1O | 1400 | 19 | 87 | 29000
27 | CC1(C)SCN(C(=O)[C@@H](O)[C@H](Cc2ccccc2)NC(=O)COc2cccc([N+](=O)[O-])c2)[C@@H]1C(=O)N[C@H]1c2ccccc2C[C@H]1O | 2800 | 38 | 12 | 58000
28 | CC1(C)SCN(C(=O)[C@@H](O)[C@H](Cc2ccccc2)NC(=O)COc2ccc(CO)cc2)[C@@H]1C(=O)N[C@H]1c2ccccc2C[C@H]1O | 1100 | 10 | 37 | > 120000
29 | Cc1cccc(OCC(=O)N[C@@H](Cc2ccccc2)[C@H](O)C(=O)N2CSC(C)(C)[C@H]2C(=O)N[C@H]2c3ccccc3C[C@H]2O)c1 | > 8000 | 42 | 13 | –
30 | Cc1cc(N)cc(C)c1OCC(=O)N[C@@H](Cc1ccccc1)[C@H](O)C(=O)N1CSC(C)(C)[C@H]1C(=O)N[C@H]1c2ccccc2C[C@H]1O | – | 23 | 96 | –
31 | CNc1cc(C)c(OCC(=O)N[C@@H](Cc2ccccc2)[C@H](O)C(=O)N2CSC(C)(C)[C@H]2C(=O)N[C@H]2c3ccccc3C[C@H]2O)c(C)c1 | 450 | 25 | 91 | > 120000
32 | COc1cccc(OCC(=O)N[C@@H](Cc2ccccc2)[C@H](O)C(=O)N2CSC(C)(C)[C@H]2C(=O)N[C@H]2c3ccccc3C[C@H]2O)c1 | > 8000 | 4 | 10 | –
33 | CC1(C)SCN(C(=O)[C@@H](O)[C@H](Cc2ccccc2)NC(=O)COc2cccc(CO)c2)[C@@H]1C(=O)N[C@H]1c2ccccc2C[C@H]1O | > 8000 | 9 | 24 | –
34 | COc1ccccc1OCC(=O)N[C@@H](Cc1ccccc1)[C@H](O)C(=O)N1CSC(C)(C)[C@H]1C(=O)N[C@H]1c2ccccc2C[C@H]1O | – | 153 | 27 | –

From ChEMBL document CHEMBL1151686, “Antimalarial activity enhancement in hydroxymethylcarbonyl (HMC) isostere-based dipeptidomimetics targeting malarial aspartic protease plasmepsin” (Bioorg Med Chem, 2008)
